{"source": "ChEMBL document CHEMBL4261516", "about": "“Design, synthesis and pharmacological evaluation of new 2-oxo-quinoline derivatives containing α-aminophosphonates as potential antitumor agents” (Medchemcomm, 2017)", "key": {"HepG2 [1]": {"test_system": "HepG2", "test": "Cell cycle arrest in human HepG2 cells assessed as accumulation at G1 phase at 8 uM after 48 hrs by propidium iodide staining-based flow cytometric method (reference value: 50.47%)", "assay_type": "functional"}, "HepG2 [2]": {"test_system": "HepG2", "test": "Cell cycle arrest in human HepG2 cells assessed as accumulation at G2 phase at 8 uM after 48 hrs by propidium iodide staining-based flow cytometric method (reference value: 19.04%)", "assay_type": "functional"}, "HepG2 [3]": {"test_system": "HepG2", "test": "Cell cycle arrest in human HepG2 cells assessed as accumulation at G1 phase at 10 uM after 48 hrs by propidium iodide staining-based flow cytometric method (reference value: 50.47%)", "assay_type": "functional"}, "HepG2 [4]": {"test_system": "HepG2", "test": "Cell cycle arrest in human HepG2 cells assessed as accumulation at G2/M phase after 48 hrs by propidium iodide staining-based flow cytometric method", "assay_type": "functional"}, "HepG2 [5]": {"test_system": "HepG2", "test": "Downregulation of CDC25C expression in human HepG2 cells after 48 hrs by Western blot method", "assay_type": "functional, cell-based"}, "HepG2 [6]": {"test_system": "HepG2", "test": "Disruption of mitochondrial membrane potential in human HepG2 cells at 10 uM after 12 hrs by JC1 staining-based fluorescent microscopic method", "assay_type": "functional, cell-based"}, "HepG2 [7]": {"test_system": "HepG2", "test": "Induction of apoptosis in human HepG2 cells assessed as pycnosis at 10 uM after 24 hrs by acridine orange/ethidium bromide staining-based fluorescent microscopic method", "assay_type": "functional, cell-based", "outline": "(§1)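 Cells were plated at 5×10^4 cells/mL on sterile cover slips. Medium was replaced with fresh medium containing 10% FBS plus compound. After treatment, cover slips were inverted onto slides with acridine orange/ethidium bromide stain and viewed by fluorescence microscopy.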"}, "HepG2 [8]": {"test_system": "HepG2", "test": "Induction of apoptosis in human HepG2 cells assessed as membrane blebbing at 10 uM after 24 hrs by acridine orange/ethidium bromide staining-based fluorescent microscopic method", "assay_type": "functional, cell-based", "outline": "as §1"}, "HepG2 [9]": {"test_system": "HepG2", "test": "Induction of apoptosis in human HepG2 cells assessed as late apoptotic cells at 8 uM after 24 hrs by annexin V/[…] staining-based fluorescent microscopic method (reference value: 1.91%)", "assay_type": "functional"}, "HepG2 [10]": {"test_system": "HepG2", "test": "Induction of apoptosis in human HepG2 cells assessed as necrotic cells at 10 uM after 24 hrs by annexin V/[…] staining-based fluorescent microscopic method (reference value: 0.28%)", "assay_type": "functional"}, "HepG2 [11]": {"test_system": "HepG2", "test": "Induction of apoptosis in human HepG2 cells assessed as viable cells at 12 uM after 24 hrs by annexin V/[…] staining-based fluorescent microscopic method (reference value: 91.31%)", "assay_type": "functional", "details": "HepG2, 24 h, read-out: Activity"}, "HepG2 [12]": {"test_system": "HepG2", "test": "Induction of apoptosis in human HepG2 cells assessed as upregulation of caspase-9 levels at 8 to 12 uM after 24 hrs by Western blot method", "assay_type": "functional, cell-based", "outline": "(§2)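 Treated HepG2 cells were lysed on ice in 1% SDS/Tris-HCl pH 7.5 buffer with EDTA, NaCl, PMSF, leupeptin and trypsin inhibitor, then cleared at 12,000 × g for 5 min. Protein was quantified by BCA, and 40–50 µg was run on 12% SDS-PAGE and blotted to PVDF. Membranes were blocked with 5% milk, incubated with primary antibody overnight at 4 °C and HRP secondary for 1 h. Detection by chemiluminescence with densitometry.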"}, "HepG2 [13]": {"test_system": "HepG2", "test": "Induction of apoptosis in human HepG2 cells assessed as upregulation of caspase-3 levels at 8 to 12 uM after 24 hrs by Western blot method", "assay_type": "functional, cell-based", "outline": "as §2"}}, "note": "Activity calls are given as the source filed them. The rule behind the calls is not given here."}
{"smiles": "CCOP(=O)(Cc1ccc(/N=C/c2cc3cc(C)ccc3[nH]c2=O)cc1)OCC", "values": [{"measurement": "Activity", "setting": "HepG2 [1]", "value": 35.31, "unit": "%"}, {"measurement": "Activity", "setting": "HepG2 [2]", "value": 34.68, "unit": "%"}, {"measurement": "Activity", "setting": "HepG2 [3]", "value": 33.91, "unit": "%"}, {"measurement": "Activity", "setting": "HepG2 [4]", "value": "Dose-dependent effect"}, {"measurement": "Activity", "setting": "HepG2 [5]", "value": "Dose-dependent effect"}, {"measurement": "Activity", "setting": "HepG2 [6]", "value": "Active"}, {"measurement": "Activity", "setting": "HepG2 [7]", "value": "Active"}, {"measurement": "Activity", "setting": "HepG2 [8]", "value": "Active"}, {"measurement": "Activity", "setting": "HepG2 [9]", "value": 15.49, "unit": "%"}, {"measurement": "Activity", "setting": "HepG2 [10]", "value": 0.12, "unit": "%"}, {"measurement": "viability at 12 µM", "setting": "HepG2 [11]", "value": 44.5, "unit": "%"}, {"measurement": "Activity", "setting": "HepG2 [12]", "value": "Active"}, {"measurement": "Activity", "setting": "HepG2 [13]", "value": "Active"}]}
